Bioassay records from PubChem.
TbMetRS inhib – Trypanosoma brucei MetRS inhibition | purified T. brucei MetRS, ATP depletion, Kinase-Glo luminescence | inhibition, % at 11.9 µM | 360,000 compounds, 0.4% hits | AID 624268;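 active means inhibition above a per-plate cutoff of the control wells' mean inhibition plus 3 SD, cut at about 5.5% in these data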;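 further: 0% = DMSO wells median and 100% = median of wells with control inhibitor compound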
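Test system – parasite MetRS enzyme · Reagent – substrates ATP, L-methionine and bulk Escherichia coli tRNA · Doses – 11.9 µM compound single dose, 0.9% DMSO · Times – 15 min enzyme-compound preincubation, 2 h reaction, 10 min detection, 25 °C · Signal – Kinase-Glo luminescence, ATP depletion format · Controls – DMSO-only wells as low control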
UPR CHOP act – apoptotic UPR (CHOP) activation. CHO-CHOP luciferase reporter, luminescence; percent of tunicamycin response over DMSO baseline. activation, % at 10 µM. 330,000 compounds, 0.34% hits. AID 449763;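 active means at 10 µM dose, activation of 40% or more, normalized to positive control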;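 further: 100% = tunicamycin at 10 µg/mL and 0% = DMSO alone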
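Assay system: CHO cells with stable CHOP pathway luciferase reporter; Buffer or medium: F12 plus 10% serum; Times: 16-18 h cell attachment, then 6 h compound exposure, 37 °C; Signal: luciferase luminescence; Read-out basis: percent activation relative to tunicamycin control; Control set: tunicamycin high control, DMSO low control.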
CHOP inh – blocks CHOP induction under ER stress | CHO-K1 CHOP-promoter luciferase, tunicamycin-induced, 15-18 h | inhibition, % at 10 µM | 220,000 compounds, 3.8% hits | AID 2732;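 active means compounds that reduced the stress-induced luciferase reporter signal by more than about 70% of percent inhibition, limit read from the data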;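 further: 0% = tunicamycin plus vehicle and 100% = wells without tunicamycin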
V-ATPase pHluor – regulators of yeast V-ATPase proton transport. S. cerevisiae, pHLuorin cytosolic pH fluorescence. response, % at 10 µM. 350,000 compounds, 0.37% hits. AID 504577; in the data active means response mostly above about 7.3%, no sharp cut-off; inactive means mostly below about 5.4%; further: actives read high
XBP1 UPR activ – activators of adaptive arm of unfolded protein response (XBP1); AID 463104; activation, % at 20 µM; 330,000 compounds, 0.33% hits; CHO-XBP1 luciferase reporter, IRE1-XBP1 UPR activation, luminescence; percent of tunicamycin response, DMSO as zero;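 active means versus positive control, 20 µM dose yields 30% or more activation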;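 further: 100% = tunicamycin at 10 µg/mL and 0% = DMSO only wells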
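Test system: CHO-XBP1 luciferase reporter cells | Buffer or medium: Serum-containing F12 medium, 10% FBS | Schedule: 6 h compound exposure at 37 °C, 5% CO2 | Detection: Steady-Glo luciferase glow luminescence, 10 min after reagent addition | Read-out basis: Activation, % of tunicamycin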
V-ATPase pH SP – modulates yeast V-ATPase proton transport; shares compounds with V-ATPase pHluor; S. cerevisiae pHLuorin cytosolic pH; AID 602197; response, % at 10 µM; 980 compounds, 2% hits; in the data active means response above about 24%;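 further: plate controls were vehicle wells for no effect and positive control wells for full effect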
* hit, by the source's call; · = no result shown. Many of the other results were omitted from the sample, so hits are more common in it than they were.

SMILES	TbMetRS inhib	UPR CHOP act	CHOP inh	V-ATPase pHluor	XBP1 UPR activ	V-ATPase pH SP
O=C(NC(=S)Nc1cccc(S(=O)(=O)NC2=NCCC2)c1)c1cc(-c2ccco2)nc2ccccc12	0	0	20	13*	1	-3
COCC1CCN(Cc2cn(-c3ccccc3F)nc2-c2cc(C)sc2C)CC1	-1	0	62	-5	-5	·
Cc1ccc2c(C(=O)CN3CCSCC3)c(C)[nH]c2c1	-1	2	48	-2	-4	·
COc1ccc(NC(=O)CCNS(=O)(=O)c2ccc(NC(C)=O)cc2)cc1Cl	1	2	·	2	4	·
COC(=O)[C@@H]1C[C@H]2CC[C@H](O)C[C@H]2N1Cc1ccc(-c2ccccc2)cc1	0	-4	16	-4	0	·
NNC(=O)CNc1ccccc1Cl	0	-1	18	8.4*	4	3
C1=Cc2ccccc2Nc2ccccc21	-1	-1	-16	12*	1	1
O=C(Nc1ccc([N+](=O)[O-])cc1)c1ccccc1F	0	4	11	15*	3	2
Cc1ccc(S(=O)(=O)NC(=O)NCCCCNC(=O)NS(=O)(=O)c2ccc(C)cc2)cc1	0	-1	37	18*	-2	1
O=C(c1ccccc1)N1CN2CN(C(=O)c3ccccc3)CC([N+](=O)[O-])(C2)C1	0	-2	-12	46*	-3	-3
Cc1cccc(OCc2nnc(SCC(=O)NC3CCCC3)n2C)c1	0	1	·	-4	1	·
Cc1cccc(C)c1NC(=O)CNC(=O)c1ccncc1	0	-1	·	8.3*	-1	-2
CC1=C(C(N)=O)C(c2ccc(Cl)cc2)n2nc(CCCO)nc2N1 (stereo not drawn)	0	-1	·	2	-8	·
CCn1c(=O)cc(OCC(=O)NCCc2cccc(C)c2)c2ccccc21	0	-1	9	5	0	·
COc1ccc(C(=O)NC(C)c2ccc(-n3ccnc3)cc2)cc1S(=O)(=O)N1CCOCC1 (stereo not drawn)	0	1	·	-10	-2	·
Cc1cccc(C(=O)Nc2ccnc(-c3ccncc3)n2)c1	-1	2	8	8.5*	-1	0
COc1cccc(N2C(=O)/C(=C\c3cccs3)NC2=S)c1	0	1	-11	21*	1	-4
CCCCNc1nnc(CCn2nc(C)c(Br)c2C)s1	-1	-3	54	-1	-1	·
CCc1cc(-c2cnnn2Cc2ccc3ccccc3c2)ccc1-c1cn(CC(C)C)nn1	0	·	·	7.2*	·	1
CCc1c(C#N)c(=O)[nH]c(=O)n1-c1ccccc1	1	-1	·	10.0*	-3	-1
O=C(Nc1ccn(Cc2c(F)c(F)c(F)c(F)c2F)n1)c1cccc(Cn2cc([N+](=O)[O-])cn2)c1	-2	5	30	0	2	·
c1ccc2c(c1)Nc1cc3ccccc3cc1S2	0	5	-8	-1	5	·
CCCCCOc1ccc2oc(=O)c3c(c2c1)CCCN3C(=O)CN1CCCC(C(=O)OCC)C1 (stereo not drawn)	0	2	49	13*	2	2
CN(Cc1ccccc1)C(=O)COc1cccnc1[N+](=O)[O-]	0	3	·	0	1	·
CCOc1ccc(-n2c(SCC(=O)NCc3ccco3)nc3c([nH]c4ccccc43)c2=O)cc1	1	-2	·	10.0*	-3	2
SMILES	TbMetRS inhib	UPR CHOP act	CHOP inh	V-ATPase pHluor	XBP1 UPR activ	V-ATPase pH SP
O=c1c2ccccc2ncn1-c1ccc(Cl)cc1	0	4	8	-4	-2	4
Cc1ccc(OCCCC(=O)Nc2nc3ccccc3[nH]2)cc1	4	2	-14	3	0	·
N#Cc1c(-c2ccccc2)nc(SCC(=O)N2c3ccccc3Sc3ccccc32)[nH]c1=O	-1	-1	16	1	-4	·
Cc1ccc(OCc2cc(C(=O)NCC3COCCO3)no2)cc1C (stereo not drawn)	0	1	·	-2	-5	·
CCN1CCN(C(=O)c2cc(S(=O)(=O)Nc3ccc(S(C)(=O)=O)cc3)ccc2Cl)CC1	0	1	2	10*	-8	1
CCOc1ccc(CCNC(=O)CSc2cc(=O)n(CC)c3ccccc23)cc1OCC	0	1	29	14*	0	-3
CCN(CC)c1cc(CS(=O)c2ccccc2)nc(-c2ccccc2)n1 (stereo not drawn)	-1	1	·	0	-5	·
Nc1ccccc1Nc1cc(-c2ccccc2)nn1-c1ccccc1	1	3	35	4	0	·
CC(C)C[C@H](NC(=O)OC(C)(C)C)C(=O)N[C@@H](CO)[C@H](O)[C@@H]1C[C@@H]1C(=O)NC1CC1	0	0	·	0	-2	·
COc1ccc(-n2c(SCC(=O)C(C)(C)C)nc3c(sc(=S)n3-c3ccccc3)c2=O)c(OC)c1	-1	2	·	4	-4	·
Cc1ccc(N2CCN(S(=O)(=O)N3CCCCC3)CC2)cc1C	0	1	28	11*	0	2
CC(C)NC(=O)c1ccccc1-c1ccccc1	-2	-1	-36	-5	-1	·
Cc1c(C(=O)N(C)Cc2cccc(F)c2)oc2c(Cl)cccc12	0	1	·	-1	2	·
CCOC(=O)C1=CCN(S(=O)(=O)c2ccc(F)cc2)C1c1ccc(F)cc1 (stereo not drawn)	0	·	·	·	·	·
Cc1ccc(NC2OC(C(O)CO)C(O)C2O)cc1[N+](=O)[O-] (stereo not drawn)	-1	0	1	36*	-6	-4
CCC(OC(C)=O)c1cc2c(cc1[N+](=O)[O-])OCCO2 (stereo not drawn)	-1	-1	-2	-5	-1	·
Cc1ccccc1-c1ccccc1CN1[C@@H](C(C)C)COCCS1(=O)=O	0	1	·	8.8*	3	2
NS(=O)(=O)c1ccc(CCNC(=O)c2ccco2)cc1	0	1	-26	11*	-1	-1
Cc1ccc(C)n1-c1cccc(C(=O)O)c1	·	-1	19	·	1	·
Cc1snc(S(=O)(=O)/C(C#N)=N/Nc2cccc(C(F)(F)F)c2)c1C#N	-1	-2	-3	25*	-8	-4
O=C(Oc1coc(CSc2nnc(NC(=O)c3cccs3)s2)cc1=O)c1ccccc1	0	-1	25	9.3*	-4	-3
COc1ccc(CNC(=S)NCc2ccc(F)cc2)cc1	0	0	·	2	-3	·
O=C1CC(N2CCC(c3nc4ccccc4[nH]3)CC2)C(=O)N1c1cccc(F)c1 (stereo not drawn)	2	1	-9	5.8*	-3	3
C=CCOc1ccc(CNn2c(C)n[nH]c2=S)cc1OC	-1	0	34	10.0*	5	1
O=C(Nc1cccc(S(=O)(=O)NC2=NCCC2)c1)c1cc(-c2ccco2)nc2ccccc12	1	0	15	1	-1	·
